According to ChEMBL document CHEMBL4382201 (J Med Chem, 2018):
Values after ≈ are worked out from the molar mass of the structure shown. Active and inactive are the calls of the source. No cut-off for these calls is given here.

Assays:
[1] = Drug level in DMSO-d6/PBS buffer treated with (3-(((2-Amino-3-methoxy-3-oxopropyl)thio)methyl)-4-(bis(2-chloroethyl)amino)phenyl)boronic Acid assessed as compound formation after 10 days in presence of GSH by IT-TOF mass analysis; assay type: physicochemical; details: 240 h
dsDNA [2] = experiment: Induction of DNA-interstanded-cross-link formation in [32P]-labeled 49-mer duplex DNA (unknown origin) at 1 mM in presence of H2O2 after 16 hrs by PAGE relative to control; assay type: functional
Procedure, shortened: (§1)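 A 32P-labelled 49-mer, annealed with 1.5 equiv complement (65 °C for 3 min in 10 mM potassium phosphate pH 7, 100 mM NaCl, then slow cooling), was used at 1.0 µM before final dilution. Duplex was mixed with compound (final 1 mM), NaCl and potassium phosphate pH 8, with or without H2O2. Incubation 16 h at room temperature, formamide quench, then 20% denaturing PAGE.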

dsDNA [3] = experiment: Induction of DNA-interstanded-cross-link formation in [32P]-labeled 49-mer duplex DNA (unknown origin) at 1 mM in absence of H2O2 after 16 hrs by PAGE relative to control; assay type: functional; procedure, shortened: as §1
DNA = experiment: Induction of DNA cross-linking activity in human CLL-derived lymphocytes assessed as increase in gammaH2AX formation at 1 uM after 24 hrs by flow cytometry; assay type: functional, cell-based
Procedure, shortened: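 Primary CLL lymphocytes from 3 patients were treated for 24 h at 10 µM or 1 µM, depending on compound. H2AX phosphorylation (% γH2AX) was measured by flow cytometry.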

Lymphocyte = experiment: Induction of apoptosis in human lymphocytes at 10 uM after 24 hrs by Annexin V-FITC/propidium iodide-staining based flow cytometry; assay type: cell-based
Procedure, shortened: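 Normal PBMCs from 3 donors were isolated on Ficoll and treated at 10 µM. Apoptosis was measured by annexin V-FITC/PI flow cytometry against time-matched untreated controls.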

[4] = Solubility of the compound in PBS buffer at 10 mM at pH 7.4 by UV-based analysis; assay type: physicochemical
Procedure, shortened: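 Compound (10 mM DMSO stock) was diluted into pH 7.4 buffer (ethanolamine/KH2PO4/potassium acetate/KCl) to a final 5% DMSO. After sonication and 18 h agitation the mixture was filtered and scanned by UV at 230-800 nm. Solubility was calculated from calibration plots made in 20% acetonitrile buffer, in quadruplicate, with solubility standards on each plate.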

MDA-MB-468 [5] = experiment: Growth inhibition of human MDA-MB-468 cells after 48 hrs by […]; assay type: functional, cell-based; details: MDA-MB-468, 48 h
MDA-MB-468 [6] = experiment: Growth inhibition of human MDA-MB-468 cells after 48 hrs by SRB assay; assay type: functional; details: MDA-MB-468, 48 h
Procedure, shortened: (§2)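 NCI-60 five-dose screen at 100 µM, 10 µM, 1 µM, 100 nM and 10 nM. Incubation 48 h at 37 °C, 5% CO2, 100% humidity. Growth was expressed relative to the no-drug control and to the time-zero cell number, and GI50 was derived from these values.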

[7] = Drug metabolism in DMSO-d6/PBS buffer assessed as 2-((2-chloroethyl)(4-(4,4,5,5-tetramethyl-1,3,2-dioxaborolan-2-yl)phenyl)amino)ethanol formation after 10 days in presence of GSH by IT-TOF mass analysis
[8] = Drug metabolism in PBS buffer assessed as 4-(bis(2-chloroethyl)amino)phenylboronic acid formation at pH 6 to 7 after 48 hrs
SR = experiment: Growth inhibition of human SR cells after 48 hrs by SRB assay; assay type: functional; procedure, shortened: as §2
[9] = Drug metabolism in DMSO-d6/PBS buffer assessed as 4-(bis(2-chloroethyl)amino)phenylboronic acid formation after 10 days in presence of GSH by IT-TOF mass analysis
[10] = tested on: Panel NCI-60 (60 carcinoma cell lines); experiment: Growth inhibition of human NCI60 cells at 10 uM after 48 hrs by SRB assay relative to control; assay type: functional, cell-based
Procedure, shortened: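 NCI-60 one-dose screen: cells exposed to 10 µM for 48 h at 37 °C, 5% CO2, 100% humidity. Percent growth is given relative to the no-drug control and the time-zero cell count.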

[11] = Drug level in DMSO-d6/PBS buffer treated with N,N-bis(2-chloroethyl)-4-(4,4,5,5-tetramethyl-1,3,2-dioxaborolan-2-yl)aniline assessed as compound formation after 10 days in presence of GSH by IT-TOF mass analysis; assay type: physicochemical; details: 240 h
[12] = Drug level in DMSO-d6/PBS buffer treated with 4-(bis(2-chloroethyl)amino)phenylboronic acid assessed as compound formation after 10 days in presence of GSH by IT-TOF mass analysis; assay type: physicochemical; details: 240 h

COC(=O)C1CSCc2cc(B(O)O)ccc2N(CCCl)CCN1 (centres undefined)
Drug uptake [1]: Active

COc1cc(N(CCCl)CCCl)ccc1B1OC(C)(C)C(C)(C)O1
Activity (dsDNA [2]): < 65% | Activity (dsDNA [3]): 8% | Activity (DNA): Active | Activity (Lymphocyte): Non-Toxic | solubility [4]: 50 µM (≈ 18.7 µg/mL) | IC50 (MDA-MB-468 [5]): 34.4 µM

N[C@H](CSCc1cc(B(O)O)ccc1N(CCO)CCCl)C(=O)O
Drug uptake [1]: Active

CC1(C)OB(c2ccc(N(CCCl)CCCl)cc2)OC1(C)C
GI50 (MDA-MB-468 [6]): 1.6 µM | Activity (dsDNA [2]): < 65% | Activity (dsDNA [3]): 1.5 to 15% | Drug metabolism [7]: Metabolite detected | solubility [4]: 167 µM (≈ 57.5 µg/mL) | Drug metabolism [8]: Metabolite detected | IC50 (MDA-MB-468 [5]): 24.6 µM | GI50 (SR): 0.63 µM | Drug metabolism [9]: Metabolite detected

N[C@H](Cc1cn(Cc2cc(B(O)O)ccc2N(CCCl)CCCl)c2ccccc12)C(=O)O
Activity (dsDNA [2]): < 65% | Activity (dsDNA [3]): 1.5 to 15% | growth inhibition (GI) [10]: inactive

CCCCOC(=O)C(NC(=O)OC(C)(C)C)c1cn(Cc2cc(B3OC(C)(C)C(C)(C)O3)ccc2N(CCCl)CCCl)c2ccccc12 (centres undefined)
Activity (dsDNA [3]): < 5% | growth inhibition (GI) [10]: inactive

CC1(C)OB(c2ccc(N(CCO)CCCl)cc2)OC1(C)C
Drug uptake [11]: Active

OCCN(CCCl)c1ccc(B(O)O)cc1
Drug uptake [12]: Active
